Rows were chosen to be rich in hits. Some 3.1% of all compounds tested hit in one or more screens of this group.
TbHK1 inh: T. brucei hexokinase 1 inhibition; recombinant TbHK1, G6PDH-coupled NADH A340; inhibition, % at 10 µM; 0.11% of 220,000 active; AID 1430;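 active = inhibition of 50% or more in the single-dose primary screen; inactive = inhibition below 50%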
HSF1 inh: HSF1 inhibition; NIH3T3-HGL HSE-luciferase, MG132-induced, luminescence 8 h; hits give low values; activity change, negative = inhibition, % at 7.5 µM (by protocol); 0.77% of 300,000 active; AID 2098;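 active = more than half of replicate wells show activity change below -50%, luminescence cut by over half; inconclusive = some wells, but at most half, below -50%; inactive = no replicate well below -50%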;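 also: luciferase reports HSF-1 transcriptional activity via heat shock element; 0% = median of DMSO wells and -100% = zero luminescence signal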
Hsp70 activator: Hsp70 transcriptional activation, primary screen | AID 1203 | HeLa Hsp70 promoter luciferase reporter, luminescence; scaled: vehicle 0, proteasome-inhibitor control 100% | activation, % at 10 µM | 0.04% of 200,000 active;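 active = activation above the mean across all tested compounds plus 3 SD, cutoff set per campaign, cut at about 5.5% in these data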;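 also: 100% = MG132 at 30 µM as the positive control and 0% = DMSO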
HSP90 inh: inhibitors of HSP90 luciferase refolding in rabbit reticulocyte lysate | luciferase refolding luminescence, 3 h | inhibition, % at 5.6 µM | 0.91% of 290,000 active | AID 1789;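 active = inhibition above the screen-wide mean plus 3 SD, computed separately per campaign, cut at about 16% in these data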;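 also: 0% = DMSO wells and 100% = 60 µM geldanamycin wells; inhibitors lower the luminescence because luciferase stays unfolded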
HSF-1 act: increases HSF-1 driven luciferase reporter signal | NIH3T3-HGL HSF-1 luciferase reporter, MG132, 8 h; 100% = twice DMSO control signal | activation, % at 9 µM | 1.7% of 300,000 active | AID 504408;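 active = mean replicate activation of at least 50% with a set share of replicates each reaching 50%; inconclusive = only one of those two conditions met; inactive = mean below 50% and too few replicates reaching it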;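 also: 0% = median of the neutral control wells and 100% = twice that signal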
HKDC1 inh: HKDC1 (human) hexokinase inhibition; Q2TB90; recombinant HKDC1, G6PDH/diaphorase resazurin coupled fluorescence; inhibition, % at 20 µM; 0.16% of 340,000 active; AID 493160;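 active = inhibition above about 35% when tested at 20 µM, limit read from the data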;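 also: plate controls were DMSO wells with enzyme for no effect and DMSO wells lacking enzyme for full effect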
Target sequence (Q2TB90 whole entry, looked up): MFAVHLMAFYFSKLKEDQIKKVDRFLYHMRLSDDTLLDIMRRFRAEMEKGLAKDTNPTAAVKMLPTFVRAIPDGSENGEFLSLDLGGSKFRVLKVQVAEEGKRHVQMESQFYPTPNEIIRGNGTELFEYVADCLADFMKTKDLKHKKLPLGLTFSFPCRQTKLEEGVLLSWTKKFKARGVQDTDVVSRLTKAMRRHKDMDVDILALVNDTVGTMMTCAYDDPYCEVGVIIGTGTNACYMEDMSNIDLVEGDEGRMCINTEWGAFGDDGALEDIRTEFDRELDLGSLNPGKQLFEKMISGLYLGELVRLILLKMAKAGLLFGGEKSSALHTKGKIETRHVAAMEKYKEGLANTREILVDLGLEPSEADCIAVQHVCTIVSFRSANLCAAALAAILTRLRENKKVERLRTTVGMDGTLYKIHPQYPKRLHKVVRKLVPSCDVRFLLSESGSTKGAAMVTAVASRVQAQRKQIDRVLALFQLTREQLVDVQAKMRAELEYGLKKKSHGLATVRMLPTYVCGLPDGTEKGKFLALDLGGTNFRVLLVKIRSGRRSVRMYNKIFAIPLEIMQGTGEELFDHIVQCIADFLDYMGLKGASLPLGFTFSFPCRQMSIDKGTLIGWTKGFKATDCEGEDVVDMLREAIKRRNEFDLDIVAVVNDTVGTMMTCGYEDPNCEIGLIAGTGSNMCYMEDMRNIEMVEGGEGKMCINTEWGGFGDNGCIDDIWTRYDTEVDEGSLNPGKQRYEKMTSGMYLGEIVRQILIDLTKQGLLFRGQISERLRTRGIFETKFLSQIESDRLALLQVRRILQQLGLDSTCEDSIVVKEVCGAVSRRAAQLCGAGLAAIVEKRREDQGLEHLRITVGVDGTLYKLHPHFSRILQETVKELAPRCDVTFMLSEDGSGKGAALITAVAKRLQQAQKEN
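Material: recombinant HKDC1 hexokinase; Amount: HKDC1 at 5 µg/mL; Medium: Tris pH 8.0 buffer with MgCl2, Tween-20, BSA, BME; Schedule: 90 min reaction incubation at room temperature, dark; Technique: coupled resazurin fluorescence, excitation 525 nm, emission 613 nm.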
Numbers without * were called inactive; u = inconclusive; x = no result shown.

SMILES	TbHK1 inh	HSF1 inh	Hsp70 activator	HSP90 inh	HSF-1 act	HKDC1 inh
Cc1ccc(-c2cc(C(=O)NCCCN3CCOCC3)no2)cc1	0	-76*	0	6	-79	-2
Cc1ccnc(NS(=O)(=O)c2ccc(NC(=O)CC(C)c3ccccc3)cc2)n1 (centres undefined)	x	-4	x	-3	-2	2
COc1ccccc1C(=O)NC1CCSc2ccccc21 (centres undefined)	x	17	x	-1	63*	-1
O=C(CSc1ncn[nH]1)c1ccccc1	12	1	0	1	4	5
Cc1cccc(NC(=O)CC(C)S(=O)(=O)c2ccc3c(c2)NC(=O)CO3)c1C (centres undefined)	x	56	x	4	105*	-4
CC(=O)Nc1ccc(SCC(=O)c2cc(C)n(-c3ccccc3)c2C)cc1	9	-68*	0	1	-74	-5
O=C(Nc1ccc(Br)cn1)c1ccc(Cl)s1	x	35	x	2	u	3
COc1ccccc1CNC(=O)CN1C(=O)NC(c2ccccc2)(c2ccccc2)C1=O	x	x	x	x	x	-2
COCCNC(=O)CCc1nnc(C2(c3ccc(Cl)cc3)CCC2)o1	0	-56*	0	-2	-65	-5
CCC(=O)Nc1cccc(C(=O)OCC(=O)c2ccccc2Cl)c1	-5	36	0	-1	65*	12
O=C(NC(=S)Nc1cc([N+](=O)[O-])ccc1Cl)c1ccccc1	-8	12	0	-4	54*	-10
O=C(c1cc(-c2ccc(F)cc2)on1)N1CCCCCC1	x	5	x	17*	6	-4
Oc1ccc(Cl)c2cccnc12	x	x	x	x	x	-5
Cc1cc(Br)c2[nH]cc(CCNC(=O)c3ccco3)c2c1	x	-69*	x	-6	-77	-3
Cc1ccsc1/C=C/c1ccc2cccc(O)c2n1	-2	46	0	2	71*	5
COc1ccc(-n2nc3c(c2NC(=O)C(C)Oc2ccccc2)CS(=O)C3)cc1 (centres undefined)	x	-7	x	6	-4	6
C[C@]12c3[nH]c4ccc(Cl)cc4c3CCN1C(=O)[C@@H](CC(=O)NCCc1ccccn1)C[C@@H]2C(=O)N1CCCCC1	x	x	x	x	x	-3
CC(C)N(C(C)C)S(=O)(=O)c1ccc(N2CCc3ccccc3C2)nc1	x	67	x	8	130*	1
O=C(O)c1cc(S(=O)(=O)N2CC3CC3C2C(=O)O)c(Cl)cc1Cl (centres undefined)	x	-3	x	-5	-7	-3
O=C(Nc1ccc(S(=O)(=O)N2CCCCCC2)cc1)c1[nH]ncc1[N+](=O)[O-]	x	89	x	0	107*	x
S=c1sscc1-c1ccccc1	x	x	x	x	x	-2
Cc1cccc(C)c1OCCCCn1cnc2ccccc2c1=O	-3	8	0	4	21	-5
CC(=O)N1CCN(C(=O)c2ccc(Cl)c(S(=O)(=O)N3CCCCCC3)c2)CC1	x	x	x	x	x	-2
CCOC(=O)c1ccc(NC(=O)c2cnccn2)cc1	-5	13	0	1	14	1
COc1ccc(CCNC(=O)c2nonc2N)cc1	5	41	0	-3	61*	-3
SMILES	TbHK1 inh	HSF1 inh	Hsp70 activator	HSP90 inh	HSF-1 act	HKDC1 inh
CCC[N+]1(CC#CC(O)(c2ccccc2)C2CCCCC2)CCCCC1 (centres undefined)	-4	-5	x	2	5	-2
COc1cc(C=O)ccc1OC(=O)c1ccncc1	-41	-2	0	-1	1	0
COc1ccc(/C=C/c2nc3ccccc3n2C)cc1	-23	-10	0	40*	-22	-5
COc1ccccc1OCc1nnc(SCC(=O)N2CCCC2)o1	x	-5	x	2	-13	-10
CCOC(=O)CSc1nc2ccc(C)cc2cc1C#N	-6	32	1	1	68*	14
Cc1c(Cl)cccc1NC(=O)Nc1ccccc1C(N)=O	-1	-10	0	-3	10	7
OCC1(CCCc2ccccc2)CCN(C2CCC2)CC1	x	-3	x	-3	0	5
Oc1c(Cl)cc(Cl)cc1C=Nc1cc(C(F)(F)F)ccc1N1CCc2ccccc2C1	-17	37	x	14	70*	9
CCc1ccc(C2=NN(C(C)=O)C(c3ccco3)C2)cc1 (centres undefined)	6	33	0	1	74*	3
c1ccc(N2CCN(Cc3nc4ccccc4[nH]3)CC2)nc1	x	-3	x	-4	-1	0
CC(C)(C)S(=O)N1Cc2cc(=O)n(Cc3ccccc3)c(CCO)c2[C@H]1CCO (some centres undefined)	x	x	x	x	x	5
CCN(CC)c1ccc2cc(-c3nc4ccccc4n3C)c(=O)oc2c1	-4	-15	0	2	-20	-2
CC(=O)Nc1ccc(NC(=O)CSc2nnc(-c3ccc4c(c3)OCO4)o2)cc1	x	x	x	x	x	-1
COCCNc1c(-c2ccc(O)cc2)nc2ccc(Cl)cn12	-21	29	0	-1	31	-2
CCSc1nnc(-c2ccc(S(=O)(=O)NCc3cccs3)cc2)o1	2	-68*	0	0	-71	4
Cc1cc(NC(=O)CSc2c3c(nc4ccccc24)CCC3)no1	-5	57	-1	-1	72*	-6
COCCn1c(C)cc(C(=O)CSc2nnc3ccccn23)c1C	-8	-51*	0	50*	-60	-7
COc1cc(NC(=O)C2CCC(CNS(=O)(=O)c3csc(C(N)=O)c3)CC2)cc(OC)c1 (centres undefined)	x	-4	x	-3	3	-5
CCCCCN(C(=O)CCC(=O)OCc1cccc(Br)c1)c1c(N)n(CCCC)c(=O)[nH]c1=O	x	-2	x	x	-14	-2
COc1ccc(C(=O)NC(=S)N(C)Cc2ccccc2)cc1Br	4	21	0	-2	54*	5
COc1cc(C(=O)COC(=O)c2cc([N+](=O)[O-])ccc2N2CCOCC2)ccc1OC(F)F	x	-4	x	x	-6	-1
COc1ccccc1NS(=O)(=O)c1ccc(C)c(NC(=O)c2c(C)noc2C)c1	x	x	x	x	x	-1
COc1ccc(C(c2nnnn2C(C)C)N2CCN(C(=O)c3ccco3)CC2)cc1 (centres undefined)	x	0	x	-6	-21	-1
CCN1C(=O)CSc2ccc(C(=O)NCc3ccc(OC)cc3)cc21	-4	19	0	3	52*	-12
CC(C)Cn1c(/C=C/c2ccccc2)nc2ccccc21	-18	53	0	4	89*	1
Cc1ccc(OCC(=O)Nc2ccccc2[N+](=O)[O-])c(Br)c1	1	38	0	-7	55*	-11
Cc1ccc(-c2cc3c(N=O)c4ccccc4c-3n[nH]2)cc1	-11	u	0	58*	-60	-2
